Laboratory results: ChEMBL document CHEMBL1122127, “New anticancer agents: synthesis of 1,2-dihydropyrido[3,4-b]pyrazines (1-deaza-7,8-dihydropteridines)” (1982)

Columns and labels:
[1] = system: L1210; assay: Fraction of cell population of cultured lymphoid leukemia L1210 cells in mitosis at a dose of 0.3 uM after 24 hr; format: functional, Mus musculus
[2] = system: L1210; assay: Inhibitory concentration against proliferation of cultured lymphoid leukemia L1210 cells during 48 hrs.; format: functional; conditions: Mus musculus, L1210, 48 h; read-out: ID50 (the source's name)
[3] = system: Mus musculus; assay: Increase in life span at the highest nontoxic dose against P-388 tumor cell […] at 200 mg/kg; format: functional; conditions: P388
In short: (§1)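 Mice bearing lymphocytic leukemia P-388 (parental or drug-resistant sublines). The reported value is the increase in life span at the highest nontoxic dose tested.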

[4] = system: Mus musculus; assay: Increase in life span at the highest nontoxic dose against P-388 tumor cell after 1,5,9 day at 12.5 mg/kg; format: functional; conditions: P388; in short: as §1
[5] = system: Mus musculus; assay: Increase in life span at the highest nontoxic dose against P-388 tumor cell after 1,5,9 day at 6.25 mg/kg; conditions: P388
[6] = system: L1210; assay: Fraction of cell population of cultured lymphoid leukemia L1210 cells in mitosis at a dose of 0.01 uM after 12 hr; format: functional, Mus musculus
[7] = system: L1210; assay: Fraction of cell population of cultured lymphoid leukemia L1210 cells in mitosis at a dose of 0.3 uM after 12 hr; format: functional, Mus musculus
[8] = system: Mus musculus; assay: Increase in life span at the highest nontoxic dose against P-388 tumor cell […] at 25 mg/kg; format: functional; conditions: P388; in short: as §1
[9] = system: Mus musculus; assay: Increase in life span at the highest nontoxic dose against P-388 tumor cell after 1-5 days at 12 mg/kg; format: functional; conditions: P388; in short: as §1
[10] = system: Mus musculus; assay: Increase in life span at the highest nontoxic dose against P-388 tumor cell […] at 90 mg/kg; format: functional; conditions: P388; in short: as §1
[11] = system: Mus musculus; assay: Increase in life span at the highest nontoxic dose against P-388 tumor cell after 1,5,9 day at 30 mg/kg; format: functional; conditions: P388; in short: as §1
[12] = system: L1210; assay: Fraction of cell population of cultured lymphoid leukemia L1210 cells in mitosis at a dose of 0.03 uM after 12 hr; format: functional, Mus musculus
[13] = system: Mus musculus; assay: Increase in life span at the highest nontoxic dose against P-388 tumor cell […] at 67 mg/kg; format: functional; conditions: P388; in short: as §1
[14] = system: Mus musculus; assay: Increase in life span at the highest nontoxic dose against P-388 tumor cell […] was determined at 100 mg/kg; format: functional; conditions: P388; in short: as §1
[15] = system: Mus musculus; assay: Increase in life span at the highest nontoxic dose against P-388 tumor cell […] at 100 mg/kg; format: functional; conditions: P388; in short: as §1
[16] = system: Mus musculus; assay: Increase in life span at the highest nontoxic dose against P-388 tumor cell […] at 50 mg/kg; format: functional; conditions: P388; in short: as §1
[17] = system: Mus musculus; assay: Increase in life span at the highest nontoxic dose against P-388 tumor cell […] was determined at 25 mg/kg; format: functional; conditions: P388; in short: as §1
[18] = system: Mus musculus; assay: Increase in life span at the highest nontoxic dose against methotrexate resistant cell line of P-388 tumor cell […] at 25 mg/kg; format: functional; conditions: P388; in short: as §1
[19] = system: Mus musculus; assay: Increase in life span at the highest nontoxic dose against Vincristine-resistant line of P-388 tumor cell […] at 12 mg/kg; format: functional; conditions: P388; in short: as §1
[20] = system: L1210; assay: Fraction of cell population of cultured lymphoid leukemia L1210 cells in mitosis at a dose of 0.1 uM after 12 hr; format: functional, Mus musculus
[21] = system: Mus musculus; assay: Increase in life span at the highest nontoxic dose against P-388 tumor cell after 1-9 days at 25 mg/kg; format: functional; conditions: P388; in short: as §1

SMILES: CCOC(=O)Nc1cc2c(c(N)n1)N=C(c1ccc(Cl)cc1)CN2
- Mitotic index [1]: 0.26
- IC50 [2]: 52 nM
- ILS at 200 mg/kg [3]: 38%
- ILS at 12.5 mg/kg [4]: 37%
- ILS at 6.25 mg/kg [5]: 38%

SMILES: CCOC(=O)Nc1cc2c(c(N)n1)N=C(c1ccc(-c3ccccc3)cc1)CN2
- Mitotic index [6]: 0.65
- Mitotic index [7]: 0.42
- IC50 [2]: 6.1 nM
- ILS at 25 mg/kg [8]: 36%

SMILES: CCOC(=O)Nc1cc2c(c(N)n1)N=C(c1cccc(OC)c1)CN2
- IC50 [2]: 1.22 nM

SMILES: CCOC(=O)Nc1cc2c(c(N)n1)N=C(c1ccc(Cl)cc1Cl)CN2
- IC50 [2]: 44 nM

SMILES: CC[C@]1(O)C[C@H]2CN(CCc3c([nH]c4ccccc34)[C@@](C(=O)OC)(c3cc4c(cc3OC)N(C=O)[C@H]3[C@@](O)(C(=O)OC)[C@H](OC(C)=O)[C@]5(CC)C=CCN6CC[C@]43[C@@H]65)C2)C1 [VINCRISTINE]
- IC50 [2]: < 1 nM

SMILES: CCOC(=O)Nc1cc2c(c(N)n1)N=C(c1ccc(C)cc1)CN2
- IC50 [2]: 24 nM
- ILS at 12 mg/kg [9]: 30%

SMILES: CCOC(=O)Nc1cc2c(c(N)n1)N=C(c1ccc(Cl)c(Cl)c1)CN2
- IC50 [2]: 18 nM

SMILES: CCOC(=O)Nc1cc2c(c(N)n1)N=C(c1ccc(C(F)(F)F)cc1)CN2
- IC50 [2]: 150 nM
- ILS at 90 mg/kg [10]: 0%
- ILS at 30 mg/kg [11]: 0%

SMILES: CCOC(=O)Nc1cc2c(c(N)n1)N=C(CN(C)c1ccccc1)CN2
- Mitotic index [12]: 0.77
- Mitotic index [1]: 0.8
- IC50 [2]: 8.4 nM
- ILS at 67 mg/kg [13]: 90%
- ILS at 100 mg/kg [14]: 114%

SMILES: CCOC(=O)Nc1cc2c(c(N)n1)N=C(c1ccc(C)c(C)c1)CN2
- IC50 [2]: 138 nM

SMILES: CCOC(=O)Nc1cc2c(c(N)n1)N=C(CN(C)c1ccc(Cl)cc1)CN2
- Mitotic index [12]: 0.71
- IC50 [2]: 14.5 nM
- ILS at 100 mg/kg [15]: 65%

SMILES: CCOC(=O)Nc1cc2c(c(N)n1)N=C(c1ccc(N)cc1)CN2
- IC50 [2]: 23 nM

SMILES: COC(=O)Nc1nc2cc(C(=O)c3cccs3)ccc2[nH]1 [NOCODAZOLE]
- IC50 [2]: 27 nM

SMILES: CCOC(=O)Nc1cc2c(c(N)n1)N=C(CN(C)c1ccc(OC)cc1)CN2
- Mitotic index [12]: 0.64
- Mitotic index [7]: 0.49
- IC50 [2]: 7.9 nM
- ILS at 50 mg/kg [16]: 80%
- ILS at 25 mg/kg [17]: 133%
- ILS at 25 mg/kg [18]: 150%

SMILES: CCOC(=O)Nc1cc2c(c(N)n1)N=C(c1ccc(C)cc1C)CN2
- IC50 [2]: 42 nM

SMILES: CCOC(=O)Nc1cc2c(c(N)n1)N=C(c1ccc(F)cc1)CN2
- IC50 [2]: 6.8 nM

SMILES: CCOC(=O)Nc1cc2c(c(N)n1)N=C(c1ccc(OC)cc1)CN2
- IC50 [2]: 4.1 nM
- ILS at 25 mg/kg [8]: 50%

SMILES: CCOC(=O)Nc1cc2c(c(N)n1)N=C(c1ccccc1)CN2
- IC50 [2]: 4.7 nM
- ILS at 12 mg/kg [19]: 50%

SMILES: CCOC(=O)Nc1cc2c(c(N)n1)N=C(CN(C)c1ccc(C(=O)OC)cc1)CN2
- Mitotic index [20]: 0.44
- Mitotic index [7]: 0.61
- IC50 [2]: 58 nM
- ILS at 25 mg/kg [21]: 30%

SMILES: CCOC(=O)Nc1cc2c(c(N)n1)N=C(c1cc(OC)c(OC)c(OC)c1)CN2
- IC50 [2]: 78 nM
